What all share (assay): PAFAH2 inhibition and serine hydrolase selectivity, late-stage follow-up, cell lysate, fluorescence, gel-based ABPP, BW5147 T-cell proteome, powder samples (AID 504513);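 also: 0% = DMSO-only band intensity and 100% = blank gel background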
One assay concerns ABHD11. The conditions noted are these: BW5147 mouse T-cell proteome, FP-Rh gel ABPP, stronger effect = higher value. Summed up: (§1)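 assay system = mouse BW5147 T-cell soluble lysate | amount = 1 mg/mL soluble protein | schedule = compound pretreatment 30 min, then 30 min probe labelling at 25 °C | measured by = in-gel fluorescence of probe-labelled bands, integrated optical density | evaluation = percent band labelling lost versus DMSO control | control set = DMSO-only sample as high, blank gel area as low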

The test system of a further assay is APEH. The conditions noted are these: BW5147 mouse T-cell proteome, FP-Rh gel ABPP, stronger effect = higher value. Summed up: as §1
The next assay has as its system ESD. The conditions noted are these: BW5147 mouse T-cell proteome, FP-Rh gel ABPP, stronger effect = higher value. The method, boiled down:
as §1

The subject of the next assay is LYPLA1. The conditions noted are these: BW5147 mouse T-cell proteome, FP-Rh gel ABPP, stronger effect = higher value. The method, boiled down:
as §1

For assay [1], the target named is Platelet-activating factor acetylhydrolase 2, cytoplasmic (Mus musculus) (UniProt Q8VDG7). The conditions noted are these: FP-Rh gel ABPP, stronger effect = higher value. The method, boiled down:
as §1

Molecules are shown by their SMILES. The source made the active and inactive calls.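 The calls were made as follows: active = PAFAH2 inhibition at least 50% at 0.2 µM with under 50% on each related off-target enzyme; inactive = the rest, including PAFAH2 hits that also hit off-targets.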

Sequence of Platelet-activating factor acetylhydrolase 2, cytoplasmic (Mus musculus) (Q8VDG7 whole entry, looked up): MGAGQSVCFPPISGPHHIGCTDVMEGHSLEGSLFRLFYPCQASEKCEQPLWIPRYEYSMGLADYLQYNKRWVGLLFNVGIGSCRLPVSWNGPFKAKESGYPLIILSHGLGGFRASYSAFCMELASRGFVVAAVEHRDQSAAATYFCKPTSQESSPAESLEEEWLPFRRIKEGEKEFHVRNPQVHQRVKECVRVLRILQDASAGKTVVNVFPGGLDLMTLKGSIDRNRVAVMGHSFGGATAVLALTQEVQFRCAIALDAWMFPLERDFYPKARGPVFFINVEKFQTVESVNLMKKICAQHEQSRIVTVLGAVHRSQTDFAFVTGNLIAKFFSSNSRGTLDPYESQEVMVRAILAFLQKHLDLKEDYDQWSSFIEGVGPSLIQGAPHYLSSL

`O=C(N1CCOCC1)n1ncc(-c2ccc(OC(F)(F)F)cc2)n1`: the inhibition was 100% in the assay on ABHD11 (at 1 µM); 25% with ABHD11 (inhibition, at 0.02 µM); 100% with ABHD11 (inhibition, at 0.2 µM); 0% (inactive) with APEH (at 1 µM); 0% in the assay on APEH (inhibition, at 0.02 µM); 0% with APEH (inhibition, at 0.2 µM). For the same compound, the inhibition with ESD (at 1 µM) was 0% (inactive); with ESD (inhibition, at 0.02 µM) it was 0%; with ESD (inhibition, at 0.2 µM) it was 0%; in the assay with LYPLA1 (at 1 µM), 0% (inactive); in the assay on LYPLA1 (inhibition, at 0.02 µM), 0%; in the assay on LYPLA1 (inhibition, at 0.2 µM) it was 0%. Also, the inhibition in assay [1] (PAFAH2, at 1 µM) was 50%; in assay [1] (PAFAH2, inhibition, at 0.02 µM) it was 0%; in assay [1] (PAFAH2, inhibition, at 0.2 µM), 50%.
For the compound `O=C(N1CCOCC1)n1ccnn1`, the inhibition in the assay with ABHD11 (at 1 µM) was 100%; in the assay with ABHD11 (inhibition, at 0.02 µM) it was 0%; in the assay on ABHD11 (inhibition, at 0.2 µM), 50%; in the assay with APEH (at 1 µM), 0% (inactive); with APEH (inhibition, at 0.02 µM) it was 0%; in the assay with APEH (inhibition, at 0.2 µM), 0%. Further, the inhibition in the assay with ESD (at 1 µM) was 0% (inactive); in the assay with ESD (inhibition, at 0.02 µM) it was 0%; in the assay with ESD (inhibition, at 0.2 µM), 0%; in the assay on LYPLA1 (at 1 µM), 0% (inactive); with LYPLA1 (inhibition, at 0.02 µM) it was 0%; with LYPLA1 (inhibition, at 0.2 µM), 0%. Also, the inhibition in assay [1] (PAFAH2, at 1 µM) was 100% (inactive); in assay [1] (PAFAH2, inhibition, at 0.02 µM) it was 0%; in assay [1] (PAFAH2, inhibition, at 0.2 µM), 0%.
On to `O=C(N1CCOCC1)n1ncc(C(O)(c2ccccc2)c2ccccc2)n1`, for which the inhibition with ABHD11 (at 1 µM) is 100%; with ABHD11 (inhibition, at 0.02 µM), 25%; in the assay with ABHD11 (inhibition, at 0.2 µM), 100%; in the assay with APEH (at 1 µM), 0% (inactive); in the assay on APEH (inhibition, at 0.02 µM), 0%; with APEH (inhibition, at 0.2 µM), 0%. The inhibition is 0% (inactive) with ESD (at 1 µM); 0% in the assay with ESD (inhibition, at 0.02 µM); 0% with ESD (inhibition, at 0.2 µM); 0% (inactive) with LYPLA1 (at 1 µM); 0% in the assay on LYPLA1 (inhibition, at 0.02 µM); 0% in the assay on LYPLA1 (inhibition, at 0.2 µM). Moreover, the inhibition in assay [1] (PAFAH2, at 1 µM) was 50%; in assay [1] (PAFAH2, inhibition, at 0.02 µM), 0%; in assay [1] (PAFAH2, inhibition, at 0.2 µM), 50%.
As for `CN(C(=O)n1ccnn1)c1ccccc1`, the inhibition in the assay with ABHD11 (at 1 µM) is 100% (inactive); in the assay with ABHD11 (inhibition, at 0.02 µM) it was 0%; in the assay with ABHD11 (inhibition, at 0.2 µM), 0%; with APEH (at 1 µM), 0% (inactive); in the assay with APEH (inhibition, at 0.02 µM), 0%; with APEH (inhibition, at 0.2 µM) it was 0%. Moreover, the inhibition is 0% (inactive) in the assay with ESD (at 1 µM); 0% in the assay on ESD (inhibition, at 0.02 µM); 0% in the assay with ESD (inhibition, at 0.2 µM); 0% (inactive) in the assay on LYPLA1 (at 1 µM); 0% in the assay on LYPLA1 (inhibition, at 0.02 µM); 0% with LYPLA1 (inhibition, at 0.2 µM). Besides, the inhibition is 0% (inactive) in assay [1] (PAFAH2, at 1 µM); 0% in assay [1] (PAFAH2, inhibition, at 0.02 µM); 0% in assay [1] (PAFAH2, inhibition, at 0.2 µM).
With `O=C(N1CCCC1)n1ncc(-c2ccccc2)n1`, the inhibition was 100% in the assay on ABHD11 (at 1 µM); 0% in the assay on ABHD11 (inhibition, at 0.02 µM); 100% in the assay on ABHD11 (inhibition, at 0.2 µM); 100% in the assay on APEH (at 1 µM); 0% in the assay with APEH (inhibition, at 0.02 µM); 100% in the assay with APEH (inhibition, at 0.2 µM). Moreover, the inhibition in the assay with ESD (at 1 µM) was 0% (inactive); in the assay with ESD (inhibition, at 0.02 µM) it was 0%; with ESD (inhibition, at 0.2 µM), 0%; in the assay on LYPLA1 (at 1 µM), 0% (inactive); in the assay on LYPLA1 (inhibition, at 0.02 µM), 0%; in the assay on LYPLA1 (inhibition, at 0.2 µM), 0%. In addition, the inhibition in assay [1] (PAFAH2, at 1 µM) was 100%; in assay [1] (PAFAH2, inhibition, at 0.02 µM), 75%; in assay [1] (PAFAH2, inhibition, at 0.2 µM), 100%.
For the compound `O=C(N1CCCC1)n1ncc(-c2ccc(Oc3ccccc3)cc2)n1`, the inhibition was 0% (inactive) in the assay with ABHD11 (at 1 µM); 0% in the assay with ABHD11 (inhibition, at 0.02 µM); 0% in the assay on ABHD11 (inhibition, at 0.2 µM); 100% in the assay with APEH (at 1 µM); 0% in the assay on APEH (inhibition, at 0.02 µM); 100% in the assay with APEH (inhibition, at 0.2 µM). Besides, the inhibition in the assay on ESD (at 1 µM) was 0% (inactive); with ESD (inhibition, at 0.02 µM) it was 0%; with ESD (inhibition, at 0.2 µM) it was 0%; in the assay with LYPLA1 (at 1 µM), 0% (inactive); in the assay on LYPLA1 (inhibition, at 0.02 µM) it was 0%; in the assay on LYPLA1 (inhibition, at 0.2 µM), 0%. In addition, the inhibition is 100% in assay [1] (PAFAH2, at 1 µM); 100% in assay [1] (PAFAH2, inhibition, at 0.02 µM); 100% in assay [1] (PAFAH2, inhibition, at 0.2 µM).
On to `O=C(N1CCCC1)n1ccnn1`, for which the inhibition is 100% (inactive) with ABHD11 (at 1 µM); 0% with ABHD11 (inhibition, at 0.02 µM); 0% in the assay with ABHD11 (inhibition, at 0.2 µM); 100% (inactive) in the assay with APEH (at 1 µM); 0% in the assay with APEH (inhibition, at 0.02 µM); 0% with APEH (inhibition, at 0.2 µM). Besides, the inhibition is 0% (inactive) in the assay with ESD (at 1 µM); 0% with ESD (inhibition, at 0.02 µM); 0% in the assay on ESD (inhibition, at 0.2 µM); 100% (inactive) in the assay with LYPLA1 (at 1 µM); 0% in the assay with LYPLA1 (inhibition, at 0.02 µM); 0% in the assay with LYPLA1 (inhibition, at 0.2 µM). The inhibition in assay [1] (PAFAH2, at 1 µM) was 100% (inactive); in assay [1] (PAFAH2, inhibition, at 0.02 µM), 0%; in assay [1] (PAFAH2, inhibition, at 0.2 µM), 0%.

The record behind these values is PubChem BioAssay AID504513 (The Scripps Research Institute Molecular Screening Center, 2011).
